Experimental data published in ChEMBL document CHEMBL1764953, “Discovery of orally active carboxylic acid derivatives of 2-phenyl-5-trifluoromethyloxazole-4-carboxamide as potent diacylglycerol acyltransferase-1 inhibitors for the potential treatment of obesity and diabetes” (J Med Chem, 2011).

Assays:
hERG [1] = biological target: T1, hERG (Homo sapiens, UniProt Q12809); experiment: Inhibition of human ERG-mediated current expressed in CHO cells at 30 uM by patch clamp method; assay type: cell-based; conditions: CHO cells expressing human ERG
Method in brief: (§1)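 hERG-transfected CHO cells on automated whole-cell patch clamp at a holding potential of −80 mV; 1 s depolarizing pulse at 0.1 Hz; tail current measured at −40 mV. Sequence: 0.3% DMSO vehicle, three ascending log-interval concentrations up to 30 μM or the solubility limit, then 1 μM E-4031. At least 3 cells per compound; data normalized to vehicle and fitted with the Hill equation.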

hERG [2] = biological target: T1, hERG; experiment: Inhibition of human ERG-mediated current expressed in CHO cells by patch clamp method; assay type: cell-based; conditions: CHO cells expressing human ERG; method in brief: as §1
hERG [3] = biological target: T1, hERG; experiment: Inhibition of human ERG-mediated current expressed in CHO cells at 3 uM by patch clamp method; assay type: cell-based; conditions: CHO cells expressing human ERG; method in brief: as §1
hERG [4] = biological target: T1, hERG; experiment: Inhibition of human ERG-mediated current expressed in CHO cells at 1 uM by patch clamp method; assay type: cell-based; conditions: CHO cells expressing human ERG; method in brief: as §1
[5] = Cmax in diet-induced obese mouse plasma at 25 mg/kg administered as suspension; assay type: ADME, organism-based; design: dose 25 mg/kg
[6] = biological target: T2, Diacylglycerol O-acyltransferase 1 (Homo sapiens, UniProt O75907); experiment: Inhibition of human DGAT1 expressed in baculovirus infected insect cells after 1 hr using palmitoyl-1-14C-coenzyme A by phospholipid flashplate assay
T2 sequence (O75907 whole entry): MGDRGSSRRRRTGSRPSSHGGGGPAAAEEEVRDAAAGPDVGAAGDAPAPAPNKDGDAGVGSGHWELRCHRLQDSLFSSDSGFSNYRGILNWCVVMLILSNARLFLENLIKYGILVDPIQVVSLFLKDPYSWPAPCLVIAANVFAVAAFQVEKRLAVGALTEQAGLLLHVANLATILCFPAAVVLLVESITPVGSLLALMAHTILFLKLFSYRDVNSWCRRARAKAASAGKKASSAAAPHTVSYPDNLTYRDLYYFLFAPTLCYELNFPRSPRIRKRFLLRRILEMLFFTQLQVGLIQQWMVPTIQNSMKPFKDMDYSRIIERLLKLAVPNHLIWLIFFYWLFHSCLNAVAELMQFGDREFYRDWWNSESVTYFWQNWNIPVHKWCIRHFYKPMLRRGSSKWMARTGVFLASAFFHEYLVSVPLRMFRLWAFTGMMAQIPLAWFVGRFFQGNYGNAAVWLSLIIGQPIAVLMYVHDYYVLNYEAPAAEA

[7] = biological target: T2, Diacylglycerol O-acyltransferase 1; experiment: Inhibition of human DGAT1 expressed in CHO-K1 cells after 1 hr using 14C palmitic acid
hERG [8] = biological target: T1, hERG; experiment: Inhibition of human ERG
Cavia porcellus = species on record: Cavia porcellus; experiment: Cardiotoxicity in guinea pig Langendorff heart model assessed as QT QT prolongation; assay type: toxicity
[9] = Oral bioavailability in rat at 5 mg/kg; assay type: ADME, organism-based; conditions: in vivo
Rattus norvegicus = experiment: Antiobesity activity in diet-induced obese rat assessed as reduction in body weight gain at 25 mg/kg, po qd; assay type: functional; design: scale not given: the % may be the effect or the level left
[10] = Clearance in rat at 5 mg/kg, iv; assay type: ADME, organism-based; design: dose 5 mg/kg, route intravenous; conditions: in vivo
[11] = Tmax in diet-induced obese mouse at 25 mg/kg administered as suspension; assay type: ADME, organism-based; design: dose 25 mg/kg; conditions: in vivo
[12] = Solubility of the compound at mp 217 degC; assay type: physicochemical

T1 sequence (Q12809 whole entry): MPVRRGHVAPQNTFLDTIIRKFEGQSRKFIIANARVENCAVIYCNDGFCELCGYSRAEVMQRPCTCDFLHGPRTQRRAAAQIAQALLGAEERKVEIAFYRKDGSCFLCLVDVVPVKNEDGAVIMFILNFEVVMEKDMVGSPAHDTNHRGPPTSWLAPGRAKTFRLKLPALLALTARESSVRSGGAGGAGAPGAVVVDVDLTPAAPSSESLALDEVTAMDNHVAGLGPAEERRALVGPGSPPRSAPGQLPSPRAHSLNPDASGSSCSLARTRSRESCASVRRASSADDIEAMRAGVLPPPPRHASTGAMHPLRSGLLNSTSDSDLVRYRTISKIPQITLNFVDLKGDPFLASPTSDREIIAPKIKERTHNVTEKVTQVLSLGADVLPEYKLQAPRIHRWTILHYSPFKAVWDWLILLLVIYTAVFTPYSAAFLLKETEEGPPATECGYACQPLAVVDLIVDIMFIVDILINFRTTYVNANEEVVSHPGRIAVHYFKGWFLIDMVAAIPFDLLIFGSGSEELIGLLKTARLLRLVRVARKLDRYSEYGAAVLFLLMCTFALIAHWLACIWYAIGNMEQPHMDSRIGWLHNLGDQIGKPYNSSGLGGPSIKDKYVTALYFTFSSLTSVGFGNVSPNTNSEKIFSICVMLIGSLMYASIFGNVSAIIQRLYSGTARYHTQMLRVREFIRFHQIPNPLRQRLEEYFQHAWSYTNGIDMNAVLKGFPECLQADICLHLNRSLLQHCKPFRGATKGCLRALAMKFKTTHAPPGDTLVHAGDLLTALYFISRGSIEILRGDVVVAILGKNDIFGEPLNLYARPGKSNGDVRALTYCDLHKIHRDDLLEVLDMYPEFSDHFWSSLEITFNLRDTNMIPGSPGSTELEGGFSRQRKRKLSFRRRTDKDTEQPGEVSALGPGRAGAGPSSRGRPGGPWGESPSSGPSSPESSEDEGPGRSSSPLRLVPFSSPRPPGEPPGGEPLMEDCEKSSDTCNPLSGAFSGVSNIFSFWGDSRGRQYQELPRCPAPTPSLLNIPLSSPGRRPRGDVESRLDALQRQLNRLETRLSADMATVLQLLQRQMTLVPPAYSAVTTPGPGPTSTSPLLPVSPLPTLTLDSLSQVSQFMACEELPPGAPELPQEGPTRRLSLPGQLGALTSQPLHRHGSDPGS

## COCCN(C)c1ccc(NC(=O)c2nc(C)oc2C(F)(F)F)cn1
hERG [1]
  inhibition at 30 µM: 37%

## O=C(Nc1ccc(N2CCN(C(=O)C3CC3)CC2)nc1)c1nc(-c2ccccc2)oc1C(F)(F)F
hERG [2]
  IC20: 180 nM

## COCCN(C)c1ncc(NC(=O)c2nc(-c3ccccc3)oc2C(F)(F)F)cn1
hERG [2]
  IC20: 1500 nM

## O=C(Nc1ccc(C2CCN(C(=O)C3CC3)CC2)nc1)c1nc(-c2ccccc2)oc1C(F)(F)F
hERG [2]
  IC20: 1730 nM

## O=C(Nc1ccc(N2CCN(C(=O)C3CC3)CC2)cc1)c1nc(-c2ccccc2)oc1C(F)(F)F
hERG [3]
  inhibition at 3 µM: 35%

## COC(=O)N1CCN(c2ncc(NC(=O)c3nc(-c4ccccc4)oc3C(F)(F)F)cn2)CC1
hERG [4]
  inhibition at 1 µM: 28%

## COC(=O)N1CCC(c2ccc(NC(=O)c3nc(-c4ccccc4)oc3C(F)(F)F)cc2)CC1
[5]
  Cmax: < 10 ng/mL

## O=C(Nc1ccc(N2CCN(C(=O)[C@H]3CC[C@@H](C(=O)O)CC3)CC2)cc1)c1nc(-c2ccccc2)oc1C(F)(F)F
hERG [2]
  IC20: > 10000 nM

## O=C(Nc1ccc(C2CCN(C(=O)[C@H]3CC[C@@H](C(=O)O)CC3)CC2)cc1)c1nc(-c2ccccc2)oc1C(F)(F)F
hERG [3]
  inhibition at 3 µM: 21%
[6]
  IC50: 82 nM
[7]
  EC50: 220 nM

## O=C(Nc1ccc(N2CCN(C(=O)[C@H]3CC[C@H](C(=O)O)CC3)CC2)cc1)c1nc(-c2ccccc2)oc1C(F)(F)F
hERG [4]
  inhibition at 1 µM: 5%

## COCCN(C)c1ccc(NC(=O)c2nc(-c3ccccc3)oc2C(F)(F)F)cn1
hERG [2]
  IC20: 200 nM
hERG [8]
  IC20: 200 nM
Cavia porcellus
  Activity: Toxic
[9]
  bioavailability: 77%
Rattus norvegicus
  Activity: 4.3%
[10]
  clearance: 13.5 mL/min/kg

## COCCN(C)c1ccc(NC(=O)c2nc(-c3ccccc3)oc2C(F)(F)F)cc1
hERG [4]
  inhibition at 1 µM: 18%

## O=C(Nc1ccc(C2CCN(C(=O)C3CC3)CC2)cc1)c1nc(-c2ccccc2)oc1C(F)(F)F
hERG [3]
  inhibition at 3 µM: 13%
[11]
  Tmax: 1 h
[5]
  Cmax: 76 ng/mL

## COC(=O)N1CCC(c2ccc(NC(=O)c3nc(-c4ccccc4)oc3C(F)(F)F)cn2)CC1
hERG [4]
  inhibition at 1 µM: 16%

## COCCN(C)c1ccc(N(C)C(=O)c2nc(-c3ccccc3)oc2C(F)(F)F)cn1
hERG [1]
  inhibition at 30 µM: 34%

## CCOC(=O)N1CCN(c2ccc(NC(=O)c3nc(-c4ccccc4)oc3C(F)(F)F)cn2)CC1
hERG [2]
  IC20: 800 nM

## O=C(O)COC1CN(c2ccc(NC(=O)c3nc(-c4ccccc4)oc3C(F)(F)F)cn2)C1
hERG [1]
  inhibition at 30 µM: 12%

## COC(=O)N1CCN(c2ccc(NC(=O)c3nc(-c4ccccc4)oc3C(F)(F)F)cc2)CC1
hERG [3]
  inhibition at 3 µM: 16%

## CCOC1CN(c2ccc(NC(=O)c3nc(-c4ccccc4)oc3C(F)(F)F)cn2)C1
hERG [2]
  IC20: 370 nM

## COC(=O)N1CCN(c2ccc(NC(=O)c3nc(-c4ccccc4)oc3C(F)(F)F)cn2)CC1
hERG [2]
  IC20: 1940 nM

## O=C(Nc1ccc(N2CC(F)(F)C2)nc1)c1nc(-c2ccccc2)oc1C(F)(F)F
hERG [4]
  inhibition at 1 µM: 17%
[6]
  IC50: 16 nM
[12]
  solubility: < 1 µg/mL
[7]
  EC50: 25000 nM

## O=C(Nc1cnc(N2CC[C@H](O)C2)nc1)c1nc(-c2ccccc2)oc1C(F)(F)F
hERG [2]
  IC20: 10000 nM
